Test results as given in ChEMBL document CHEMBL2202994, “Heteroaryl urea inhibitors of fatty acid amide hydrolase: structure-mutagenicity relationships for arylamine metabolites” (Bioorg Med Chem Lett, 2012).

What was measured:
Salmonella typhimurium [1] = test: Genotoxicity in Salmonella typhimurium TA98 by Ames test in presence of S9 fractions; format: toxicity, organism-based, S9 Fraction; conditions: salmonella enterica subsp. enterica serovar typhimurium
Method in brief: (§1)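 Ames II liquid fluctuation microplate variant of the bacterial reverse mutation assay, run on the free heteroaryl amines released from the urea inhibitors. The TAMix strain mixture (TA7001–TA7006) detects base-pair substitutions and TA98 detects frameshift mutations. For metabolic activation, compounds were preincubated with rat liver S9 extract or run without it. Results were scored as positive or negative.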

Salmonella typhimurium [2] = test: Genotoxicity in Salmonella typhimurium TAMix by Ames test in presence of S9 fractions; format: toxicity, organism-based, S9 Fraction; conditions: salmonella enterica subsp. enterica serovar typhimurium; method in brief: as §1
[3] = molecular target: T1, Fatty-acid amide hydrolase 1 (Rattus norvegicus, UniProt P97612); test: Inhibition of rat FAAH preincubated for 60 mins
T1 sequence (P97612 whole entry): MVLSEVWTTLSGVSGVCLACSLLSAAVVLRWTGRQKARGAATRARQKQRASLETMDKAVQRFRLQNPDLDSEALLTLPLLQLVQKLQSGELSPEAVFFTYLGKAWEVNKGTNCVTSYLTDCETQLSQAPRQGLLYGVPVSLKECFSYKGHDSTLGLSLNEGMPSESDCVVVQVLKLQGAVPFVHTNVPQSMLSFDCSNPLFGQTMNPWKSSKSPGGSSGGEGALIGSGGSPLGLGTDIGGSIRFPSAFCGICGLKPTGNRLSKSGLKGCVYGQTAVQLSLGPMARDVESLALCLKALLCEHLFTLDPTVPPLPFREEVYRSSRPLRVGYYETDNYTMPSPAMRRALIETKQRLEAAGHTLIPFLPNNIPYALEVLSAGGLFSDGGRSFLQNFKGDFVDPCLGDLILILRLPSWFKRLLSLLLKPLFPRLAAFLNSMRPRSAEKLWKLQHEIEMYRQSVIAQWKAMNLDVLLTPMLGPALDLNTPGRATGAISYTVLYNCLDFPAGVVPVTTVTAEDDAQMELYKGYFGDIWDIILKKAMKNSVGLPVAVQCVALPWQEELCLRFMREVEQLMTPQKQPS

Salmonella typhimurium [4] = test: Genotoxicity in Salmonella typhimurium TA98 by Ames test in absence of S9 fractions; format: toxicity, organism-based; conditions: salmonella enterica subsp. enterica serovar typhimurium; method in brief: as §1
Salmonella typhimurium [5] = test: Genotoxicity in Salmonella typhimurium TAMix by Ames test in absence of S9 fractions; format: toxicity, organism-based; conditions: salmonella enterica subsp. enterica serovar typhimurium; method in brief: as §1
[6] = molecular target: T2, Fatty-acid amide hydrolase 1 (Homo sapiens, UniProt O00519); test: Inhibition of human FAAH preincubated for 60 mins
T2 sequence (O00519 whole entry): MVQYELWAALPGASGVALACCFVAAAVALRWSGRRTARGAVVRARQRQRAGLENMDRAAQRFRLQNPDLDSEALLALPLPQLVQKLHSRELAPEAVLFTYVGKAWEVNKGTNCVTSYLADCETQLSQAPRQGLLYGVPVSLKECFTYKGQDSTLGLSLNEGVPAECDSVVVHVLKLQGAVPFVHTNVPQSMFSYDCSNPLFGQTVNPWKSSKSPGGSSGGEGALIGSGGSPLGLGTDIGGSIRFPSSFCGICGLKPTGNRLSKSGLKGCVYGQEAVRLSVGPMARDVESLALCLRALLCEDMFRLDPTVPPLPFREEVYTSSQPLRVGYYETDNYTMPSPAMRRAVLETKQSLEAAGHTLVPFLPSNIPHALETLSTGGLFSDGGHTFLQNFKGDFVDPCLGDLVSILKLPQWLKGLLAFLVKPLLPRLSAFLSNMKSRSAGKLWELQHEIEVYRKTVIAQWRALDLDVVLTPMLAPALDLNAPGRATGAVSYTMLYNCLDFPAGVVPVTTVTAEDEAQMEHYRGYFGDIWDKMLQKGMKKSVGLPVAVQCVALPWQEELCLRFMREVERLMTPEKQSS

Row | IC50 [3] [nM] | IC50 [6] [nM] | Compound | Activity (Salmonella typhimurium [1]) | Activity (Salmonella typhimurium [2]) | Activity (Salmonella typhimurium [4]) | Activity (Salmonella typhimurium [5])
1 | 6000 | – | O=C(Nc1cccc2cn[nH]c12)N1CCN(Cc2cccc(Oc3ccc(Cl)cc3)c2)CC1 | Toxic | Toxic | – | –
2 | 150 | – | O=C(Nc1cnccn1)N1CCN(Cc2cccc(Oc3ccc(Cl)cc3)c2)CC1 | Non-toxic | Non-toxic | Non-toxic | Non-toxic
3 | 14 | – | O=C(Nc1noc2ncccc12)N1CCN(Cc2cccc(Oc3ccc(Cl)cc3)c2)CC1 | Non-toxic | Non-toxic | Non-toxic | Non-toxic
4 | 20 | – | O=C(Nc1nocc1Cl)N1CCN(Cc2cccc(Oc3ccc(Cl)cc3)c2)CC1 | Toxic | Toxic | Toxic | Toxic
5 | 150 | – | O=C(Nc1cc[nH]n1)N1CCN(Cc2cccc(Oc3ccc(Cl)cc3)c2)CC1 | Non-toxic | Non-toxic | Non-toxic | Non-toxic
6 | 300 | 6 | O=C(Nc1ccccc1)N1CCN(Cc2cccc(Oc3ccc(Cl)cc3)c2)CC1 | Non-toxic | Non-toxic | Non-toxic | Non-toxic
7 | 2600 | – | O=C(Nc1ccn2ccnc2c1)N1CCN(Cc2cccc(Oc3ccc(Cl)cc3)c2)CC1 | Toxic | Toxic | Toxic | Toxic
8 | 1100 | – | O=C(Nc1cnc2cc[nH]c2c1)N1CCN(Cc2cccc(Oc3ccc(Cl)cc3)c2)CC1 | Toxic | Toxic | – | –
9 | 22 | – | O=C(Nc1noc2cccnc12)N1CCN(Cc2cccc(Oc3ccc(Cl)cc3)c2)CC1 | Non-toxic | Non-toxic | Non-toxic | Non-toxic
10 | 120 | – | O=C(Nc1cccc2nonc12)N1CCN(Cc2cccc(Oc3ccc(Cl)cc3)c2)CC1 | Toxic | Toxic | – | –
11 | 0.7 | – | O=C(Nc1noc2cnccc12)N1CCN(Cc2cccc(Oc3ccc(Cl)cc3)c2)CC1 | Non-toxic | Non-toxic | Non-toxic | Non-toxic
12 | 120 | – | O=C(Nc1cnc2ccccn12)N1CCN(Cc2cccc(Oc3ccc(Cl)cc3)c2)CC1 | Non-toxic | Non-toxic | Non-toxic | Non-toxic
13 | 21 | – | O=C(Nc1cnc2[nH]ccc2c1)N1CCN(Cc2cccc(Oc3ccc(Cl)cc3)c2)CC1 | Toxic | Toxic | – | –
14 | 2400 | – | O=C(Nc1ccn2ccnc2n1)N1CCN(Cc2cccc(Oc3ccc(Cl)cc3)c2)CC1 | Non-toxic | Non-toxic | Non-toxic | Non-toxic
15 | 93 | – | O=C(Nc1cccnn1)N1CCN(Cc2cccc(Oc3ccc(Cl)cc3)c2)CC1 | Non-toxic | Non-toxic | Non-toxic | Non-toxic
16 | 8.3 | – | O=C(Nc1cncc2ccccc12)N1CCN(Cc2cccc(Oc3ccc(Cl)cc3)c2)CC1 | Toxic | Toxic | – | –
17 | 33 | 1.4 | O=C(Nc1cccnc1)N1CCN(Cc2cccc(Oc3ccc(Cl)cc3)c2)CC1 | Non-toxic | Non-toxic | Non-toxic | Non-toxic
18 | 8.1 | – | O=C(Nc1noc2ccccc12)N1CCN(Cc2cccc(Oc3ccc(Cl)cc3)c2)CC1 | Non-toxic | Non-toxic | Non-toxic | Non-toxic
19 | 2200 | – | O=C(Nc1noc2ccncc12)N1CCN(Cc2cccc(Oc3ccc(Cl)cc3)c2)CC1 | Non-toxic | Non-toxic | Non-toxic | Non-toxic
20 | 46 | – | O=C(Nc1nnn[nH]1)N1CCN(Cc2cccc(Oc3ccc(Cl)cc3)c2)CC1 | Non-toxic | Non-toxic | Non-toxic | Non-toxic
21 | 3600 | – | O=C(Nc1ccc2nccn2c1)N1CCN(Cc2cccc(Oc3ccc(Cl)cc3)c2)CC1 | Non-toxic | Non-toxic | Non-toxic | Non-toxic
22 | 24 | – | O=C(Nc1ccnc2nccn12)N1CCN(Cc2cccc(Oc3ccc(Cl)cc3)c2)CC1 | Non-toxic | Non-toxic | Non-toxic | Non-toxic
23 | 3500 | – | O=C(Nc1cccn2ccnc12)N1CCN(Cc2cccc(Oc3ccc(Cl)cc3)c2)CC1 | Non-toxic | Non-toxic | Non-toxic | Non-toxic
24 | 53 | – | O=C(Nc1cnc2cccnn12)N1CCN(Cc2cccc(Oc3ccc(Cl)cc3)c2)CC1 | Non-toxic | Non-toxic | Non-toxic | Non-toxic
25 | 5.7 | – | O=C(Nc1cccc2nccn12)N1CCN(Cc2cccc(Oc3ccc(Cl)cc3)c2)CC1 | Non-toxic | Non-toxic | Non-toxic | Non-toxic
26 | – | – | O=C(Nc1ccon1)N1CCN(Cc2cccc(Oc3ccc(Cl)cc3)c2)CC1 | Non-toxic | Non-toxic | Non-toxic | Non-toxic
27 | 25 | – | O=C(Nc1cccc2nsnc12)N1CCN(Cc2cccc(Oc3ccc(Cl)cc3)c2)CC1 | Non-toxic | Non-toxic | Non-toxic | Non-toxic
28 | 470 | – | O=C(Nc1cc2nccn2cn1)N1CCN(Cc2cccc(Oc3ccc(Cl)cc3)c2)CC1 | Non-toxic | Non-toxic | Non-toxic | Non-toxic
29 | 200 | – | Cc1nc2cc(NC(=O)N3CCN(Cc4cccc(Oc5ccc(Cl)cc5)c4)CC3)ccc2o1 | Toxic | Toxic | – | –
30 | > 10000 | > 10000 | O=C(Nc1cn2ccccc2n1)N1CCN(Cc2cccc(Oc3ccc(Cl)cc3)c2)CC1 | Non-toxic | Non-toxic | Non-toxic | Non-toxic
